# Screening data deposited in PubChem by several laboratories.
# Runt-CBFb FRET: inhibitors of RUNX1 Runt–CBFb binding, primary screen, biochemical, FRET, Cerulean-Runt, Venus-CBFb, uHTS; Runt-related transcription factor 1 (Homo sapiens) + Core-binding factor subunit beta …; Cerulean-Runt/Venus-CBFb FRET ratio 530/480, 1 h; 0.46% of 220,000 active; inhibition, % at 20 µM; AID 1496, 2009;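 active means inhibition over about 50% at 20 µM in the single-dose screen, limit read from the data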;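 further: 0% = DMSO wells and 100% = excess unlabeled CBFb competitor control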
#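 Reagent – Venus-CBFb binding partner, 100 nM · Assay system – Cerulean-tagged RUNX1 Runt domain (FRET donor) fusion protein · Input – 100 nM per protein · Incubation – two 1 h room-temperature incubations shielded from light · Measured by – FRET fluorescence · Medium – Tris buffer pH 7.5 with salts and BSA · Benchmarks – unlabeled CBFb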
# PKD1 kinase inh: inhibitors of human PKD1 kinase, biochemical, fluorescence polarization | Serine/threonine-protein kinase D1 (Homo sapiens), Q15139 | PKD1 kinase fluorescence polarization assay | inhibition, % (no concentration beside the values) | 0.056% of 200,000 active
# MEX-5 binding: MEX-5 zinc finger RNA-binding disruptors – biochemical, C. elegans, fluorescence polarization, MLPCN library, primary screen; Zinc finger protein mex-5 (Caenorhabditis elegans), Q9XUB2; MEX-5/FITC-TCR2 RNA binding; hits give low values; activity score (negative = inhibition of binding), % at 10 µM; 0.38% of 300,000 active;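 active means inhibition past about -25% in most replicates, and total fluorescence under double the plate's negative control median, limit read from the data; inconclusive means replicates evenly split on the limit, or fluorescence at least double controls; inactive means too little inhibition in most replicates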;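 further: 0% = DMSO and -100% = 5 µM competing unlabeled TCR2 RNA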
# Target sequence (Q9XUB2 whole entry, looked up): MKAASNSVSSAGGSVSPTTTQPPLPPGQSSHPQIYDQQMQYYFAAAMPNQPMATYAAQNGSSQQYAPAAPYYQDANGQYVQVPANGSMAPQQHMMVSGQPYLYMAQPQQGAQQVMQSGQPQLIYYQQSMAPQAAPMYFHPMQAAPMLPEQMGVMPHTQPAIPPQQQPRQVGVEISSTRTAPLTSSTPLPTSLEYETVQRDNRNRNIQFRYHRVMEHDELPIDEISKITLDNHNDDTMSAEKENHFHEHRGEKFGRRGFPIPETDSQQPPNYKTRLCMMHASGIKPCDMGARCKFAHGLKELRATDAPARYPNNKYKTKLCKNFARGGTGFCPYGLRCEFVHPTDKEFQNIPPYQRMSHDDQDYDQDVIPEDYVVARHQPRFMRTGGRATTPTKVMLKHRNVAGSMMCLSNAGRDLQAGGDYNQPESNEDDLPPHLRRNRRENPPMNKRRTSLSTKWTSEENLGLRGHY
# EBV gp42 block: Epstein-Barr virus gp42 inhibitors, primary screen, biochemical, uHTS, fluorescence polarization. 0.42% of 220,000 active. inhibition, % (tested at 21.74 µM). Fluorescence polarization binding assay, mP read-out. AID 1085, 2008
# RanGTP-Imp inh: inhibitors of RanGTP-importin-beta interaction, primary screen, biochemical, FRET, CFP-Ran, YFP-importin-beta, homogeneous; Ran GTPase (GTP-bound) - importin-beta complex; cell-free CFP-Ran/YFP-importin-beta FRET ratio; inhibition, % (no concentration beside the values); 1.1% of 300,000 active; AID 2216, 2009;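 active means more than half of the replicate wells show a fall in the fluorescence ratio signal beyond about 16%, limit read from the data, passing the limit was not always enough; inconclusive means exactly half of the replicate wells pass the set limit; inactive means fewer than half of replicates pass the limit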;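 further: 0% = DMSO wells and 100% = Ran loaded with GDP instead of GTP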
# Runt-SMMHC FRET: inhibitors of RUNX1 Runt–CBFb-SMMHC binding, primary screen, biochemical, FRET, Cerulean-Runt, Venus-CBFb-SMMHC, uHTS. Runt-related transcription factor 1 (Homo sapiens) + Core-binding factor subunit beta …. Cerulean-Runt/Venus-CBFb-SMMHC FRET ratio 530/480, 1 h. inhibition, % at 20 µM. 0.74% of 220,000 active. AID 1434, 2008;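 active means mean inhibition across duplicate retests at 20 µM reaching about 50%, limit read from the data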;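 further: 0% = DMSO wells and 100% = wells with excess untagged CBFb-SMMHC; inhibitors lower the FRET ratio by blocking Runt binding to CBFb-SMMHC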
# Numbers without * were called inactive; u = inconclusive; x = no result shown. Only some compounds are listed: those with a hit (about 2% of all), similar ones and a draw of the others. Unless noted, no stated cut-off is given here; in the data, active means inhibition above about 50%; inactive means the rest.
SMILES,Runt-CBFb FRET,PKD1 kinase inh,MEX-5 binding,EBV gp42 block,RanGTP-Imp inh,Runt-SMMHC FRET
C=CCn1c(O)c(N=NC(=O)CNC(=O)/C=C/c2ccco2)c2ccccc21,3,2,-1,62*,4,-4
N#CC1=C(N)C2=C(N3CCCCC3)CCCC2C1(C#N)C#N (stereo not drawn),-14,-8,-44*,-18,-19,-37
Cc1cc(C)cc(OCC(=O)OCc2nnc(-c3ccccc3)o2)c1,x,-1,3,-4,-5,-3
CCCn1c(=N)c(C#N)cc2c(=O)n3cccc(C)c3nc21,x,-4,-4,0,148*,x
O=C(O)c1ccccc1C(=O)Nc1ccccc1,7,-12,0,-3,2,-3
CCOC(=O)c1c2n(c3ccc(O)cc13)CCCCC2,-2,-6,-1,-10,22*,-4
Cc1ccccc1CNC(=O)C(=O)NCCC1CCCCN1S(=O)(=O)c1cccs1 (stereo not drawn),x,x,-1,x,0,x
COc1ccc(/C=N/NC(=O)c2c(C)nnn2-c2nonc2N)cc1OC,1,-2,-3,4,u,-2
COc1cc(-c2noc(C3CCCN(C(=O)c4c(F)cccc4F)C3)n2)cc(OC)c1OC (stereo not drawn),x,x,-1,x,2,x
CN1CCN(CCNC(=O)Cn2c(=O)c3cccn3c3ccc(F)cc32)CC1,x,x,0,x,4,x
c1ccc(N2N=C(c3cccs3)CC2c2ccco2)cc1 (stereo not drawn),32,-6,-1,-16,1,82*
C#CCSc1nnnn1-c1cccc(Cl)c1,0,x,1,-6,1,0
NS(=O)(=O)c1ccc(CCNS(=O)(=O)c2ccc3c(c2)NC(=O)CO3)cc1,x,x,0,x,-1,x
Oc1ccc(/C=N/NC(=S)Nc2cccnc2)c(O)c1O,34,x,-43*,15,3,16
CCc1c(C(=O)NNC(=S)Nc2ccc(S(=O)(=O)Nc3ncccn3)cc2)csc1C,x,x,-48*,x,2,x
COc1ccc(Nc2ccc([N+](=O)[O-])cn2)cc1,x,x,1,x,-4,x
Nc1ccc(-c2nc3ccc(C(=O)O)cc3s2)cc1,36,-5,-3,99*,-6,86*
COc1ccc(NC(=O)CN(C)CC(=O)Nc2ccc(Cl)cc2F)cc1,-3,-3,-1,-12,-4,3
CC(C)Sc1nsc2nc(=O)c(/C=C3\C=Nc4ccccc43)c(N)n12,18,-3,u,-47,33*,59*
CCSc1nnc(NC(=O)Nc2cccc(C)c2)s1,1,x,0,-1,-2,2
COc1ccc(NC(=O)CCNC(=O)c2ccco2)c(OC)c1,x,x,0,x,2,x
O=c1[nH]c2c(=O)[nH]cnc2nc1-c1ccccc1,x,x,-9,x,47*,x
COc1ccc(-c2cc3ccc(OCC(C)=O)cc3oc2=O)cc1,x,x,-2,x,2,x
CCCCc1cc(=O)oc2c(CN3CCCC3)c(O)ccc12,34,-12,0,x,8,95*
Cc1cccn2c(=O)c3cc(C(=O)NCc4ccco4)c(=N)n(CCc4ccccc4)c3nc12,12,x,x,38,x,79*
Cc1ccc(CCN2C(=O)c3ccccc3C2C(=O)NCc2cccnc2)cc1 (stereo not drawn),0,0,-4,-10,0,-2
CCn1nc(NC(C)=O)c2cc3cccc(C)c3nc21,x,x,3,x,u,x
Cc1ccc(Cl)c2c(N=Nc3ccccc3)c(O)[nH]c12,x,x,-43*,x,-4,x
